Experimental data reported in ChEMBL document CHEMBL3877301 (J Med Chem, 2016).

What was measured:
[1] = biological target: T1, Adenosine receptor A1 (Homo sapiens) (UniProt P30542); assay: Inverse agonist activity at human adenosine A1 receptor expressed in CHO cells assessed as inhibition of cAMP accumulation at 10 uM measured after 150 mins in presence of [3H]cAMP by scintillation counting method relative to control; assay type: functional, cell-based
T1 sequence (whole entry): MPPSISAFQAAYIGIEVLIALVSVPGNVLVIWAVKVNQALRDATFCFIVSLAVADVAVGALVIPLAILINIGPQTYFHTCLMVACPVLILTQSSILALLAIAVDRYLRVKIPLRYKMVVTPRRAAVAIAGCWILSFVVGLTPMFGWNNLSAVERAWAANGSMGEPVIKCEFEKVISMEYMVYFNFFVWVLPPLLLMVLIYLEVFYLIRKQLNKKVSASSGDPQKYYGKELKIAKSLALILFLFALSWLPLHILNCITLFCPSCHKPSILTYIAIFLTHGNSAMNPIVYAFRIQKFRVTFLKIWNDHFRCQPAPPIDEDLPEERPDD
Procedure, shortened: (§1)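 Transfected CHO cells (hA1, hA2B or hA3) were grown adherently in DMEM/F12 with 10% fetal calf serum, penicillin, streptomycin, 2 mM L-glutamine and 0.2 mg/mL G418 at 37 °C in 5% CO2. Test compounds were applied at 10 μM. cAMP is reported as percent of basal level (100%), given as mean ± SEM.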

[2] = biological target: T2, Adenosine receptor A3 (Homo sapiens) (UniProt P0DMS8); assay: Inverse agonist activity at human adenosine A3 receptor expressed in CHO cells assessed as inhibition of cAMP accumulation at 10 uM measured after 150 mins in presence of [3H]cAMP by scintillation counting method relative to control; assay type: functional, cell-based; procedure, shortened: as §1
T2 sequence (whole entry): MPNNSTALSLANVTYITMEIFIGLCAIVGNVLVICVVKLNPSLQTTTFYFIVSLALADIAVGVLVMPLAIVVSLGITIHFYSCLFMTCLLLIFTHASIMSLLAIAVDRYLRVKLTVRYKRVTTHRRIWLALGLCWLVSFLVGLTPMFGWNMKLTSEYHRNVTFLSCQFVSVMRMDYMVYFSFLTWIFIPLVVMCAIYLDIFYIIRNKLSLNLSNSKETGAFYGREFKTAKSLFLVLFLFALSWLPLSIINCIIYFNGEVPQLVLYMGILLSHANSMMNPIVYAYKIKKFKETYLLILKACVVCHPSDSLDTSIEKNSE

[3] = biological target: T3, Adenosine receptor A2b (Homo sapiens) (UniProt P29275); assay: Inverse agonist activity at human adenosine A2B receptor expressed in CHO cells assessed as inhibition of cAMP accumulation at 10 uM measured after 150 mins in presence of [3H]cAMP by scintillation counting method relative to control; assay type: functional, cell-based; procedure, shortened: as §1
T3 sequence (whole entry): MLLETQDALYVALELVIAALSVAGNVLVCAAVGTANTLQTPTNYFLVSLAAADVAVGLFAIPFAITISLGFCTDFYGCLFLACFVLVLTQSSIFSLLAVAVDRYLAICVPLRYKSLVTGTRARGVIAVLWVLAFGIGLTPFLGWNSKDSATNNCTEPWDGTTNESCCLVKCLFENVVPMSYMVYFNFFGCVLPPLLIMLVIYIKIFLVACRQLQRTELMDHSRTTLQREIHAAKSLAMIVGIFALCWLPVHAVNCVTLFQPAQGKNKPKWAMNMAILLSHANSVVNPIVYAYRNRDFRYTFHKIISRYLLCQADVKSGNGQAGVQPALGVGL

[4] = biological target: T4, Adenosine receptor A1 (Homo sapiens, UniProt P30542); assay: Displacement of [3H]DPCPX from human adenosine A1 receptor expressed in CHO cell membranes measured after 90 mins by scintillation counting method
T4 sequence (P30542 whole entry): T1 sequence (whole entry)
Procedure, shortened: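 Membranes came from CHO cells stably transfected with hA1 AR. Cells were scraped into ice-cold hypotonic buffer (5 mM Tris HCl, 1 mM EDTA, pH 7.4), homogenized, and spun at 40000g for 30 min at 4 °C. Membranes (50 μg protein/100 μL) were incubated with 1 nM [3H]-DPCPX and varied test concentrations at 25 °C for 90 min in 50 mM Tris HCl, pH 7.4.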

[5] = biological target: T5, Adenosine receptor A3 (Homo sapiens, UniProt P0DMS8); assay: Displacement of [125I]AB-MECA from human adenosine A3 receptor expressed in CHO cell membranes measured after 120 mins by scintillation counting method
T5 sequence (P0DMS8 whole entry): T2 sequence (whole entry)

[6] = biological target: T6, Adenosine receptor A2b (Homo sapiens, UniProt P29275); assay: Inverse agonist activity at human adenosine A2B receptor expressed in CHO cells assessed as inhibition of cAMP accumulation measured after 150 mins in presence of [3H]cAMP by scintillation counting method; assay type: functional, cell-based
T6 sequence (P29275 whole entry): T3 sequence (whole entry)

[7] = biological target: T7, Adenosine receptor A2a (Homo sapiens, UniProt P29274); assay: biochemical
T7 sequence (P29274 whole entry): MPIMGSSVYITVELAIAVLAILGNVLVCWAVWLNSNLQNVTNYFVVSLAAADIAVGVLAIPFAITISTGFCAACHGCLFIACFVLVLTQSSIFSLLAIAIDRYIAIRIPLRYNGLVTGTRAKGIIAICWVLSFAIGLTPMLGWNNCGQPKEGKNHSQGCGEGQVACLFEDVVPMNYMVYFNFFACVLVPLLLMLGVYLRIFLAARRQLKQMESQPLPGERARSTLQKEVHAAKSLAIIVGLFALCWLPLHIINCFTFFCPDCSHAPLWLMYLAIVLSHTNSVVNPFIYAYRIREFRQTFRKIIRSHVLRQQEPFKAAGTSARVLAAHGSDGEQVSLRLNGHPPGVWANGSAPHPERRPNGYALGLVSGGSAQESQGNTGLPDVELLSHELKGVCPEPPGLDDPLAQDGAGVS

[8] = biological target: T7, Adenosine receptor A2a; assay: Inverse agonist activity at human adenosine A2A receptor expressed in CHO cells assessed as inhibition of cAMP accumulation measured after 150 mins in presence of [3H]cAMP by scintillation counting method; assay type: functional, cell-based
[9] = biological target: T7, Adenosine receptor A2a; assay: Antagonist activity against human adenosine A2A receptor expressed in CHO cells assessed as inhibition of CGS21680-stimulated cAMP accumulation measured after 150 mins in presence of [3H]cAMP by scintillation counting method; assay type: functional, cell-based
[10] = species: Mus musculus; assay: Analgesic activity in CD-1 mouse assessed as reduction in acetic acid-induced abdominal constrictions preincubated for 15 mins followed by acetic acid challenge measured for 30 mins by writhing test; assay type: functional; conditions: for inhibition: Abdomen
Procedure, shortened: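 Mice received acetic acid ip to induce abdominal constrictions; vehicle-treated mice served as controls. Test agents were given over a dose range. ED50 (mg/kg) was derived from the dose–response curve, and dose dependence was analysed by one-way ANOVA.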

[11] = species: Mus musculus; assay: Antinociceptive activity in CD-1 mouse assessed as increase in latency in response to heat stimulus measured for 15 mins by hot water tail immersion test; assay type: functional; conditions: CD-1, 0.25 h
Procedure, shortened: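 Test agents were given to mice over a dose range before hot water tail immersion. ED50 (mg/kg) was derived from the dose–response curve, and the minimum effective dose was also noted.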

[12] = biological target: T7, Adenosine receptor A2a; conditions: CHO

| SMILES | inhibition [1] [%] | inhibition [2] [%] | inhibition [3] [%] | Ki [4] [nM] | Ki [5] [nM] | IC50 [6] [nM] | Ki [7] [nM] | IC50 [8] [nM] | IC50 [9] [nM] | inhibition [10] | ED50 ([10]; CD-1, Abdomen) [mg/kg] | ED50 [11] [mg/kg] | KiH [12] [nM] | minimal effective dose ([11]; read-out: MED) [mg/kg] |
| --- | --- | --- | --- | --- | --- | --- | --- | --- | --- | --- | --- | --- | --- | --- |
| Nc1nc(NCc2cccc(O)c2)nc2sc(-c3ccco3)nc12 | 96 | 98 | 95 |  |  |  |  |  |  |  |  |  |  |  |
| Nc1nc(NCCc2ccc(O)c(O)c2)nc2sc(-c3ccco3)nc12 |  |  |  | 39 | 546 | 18 | 40 |  |  |  |  |  |  |  |
| Nc1nc(NCc2ccccc2)nc2sc(-c3ccco3)nc12 | 101 | 102 | 95 | 45 | 37 | 32 | 22 | 29 | 18 |  |  |  |  |  |
| COc1cccc(CCNc2nc(N)c3nc(-c4ccco4)sc3n2)c1 |  |  |  | 0.92 | 287 | 47 | 17 |  |  |  |  |  |  |  |
| Nc1nc(NCCc2ccc(O)cc2)nc2sc(-c3ccco3)nc12 | 102 | 101 | 92 | 37 | 1880 | 482 | 18 | 25 | 21 |  |  |  |  |  |
| COc1ccc(CCNc2nc(N)c3nc(-c4ccco4)sc3n2)cc1OC |  |  |  | 221 | 824 | 95 | 91 |  |  |  |  |  |  |  |
| COc1cccc(CNc2nc(N)c3nc(-c4ccco4)sc3n2)c1 | 104 | 106 | 99 |  |  |  |  |  |  | Dose-dependent effect | 0.158 | 0.926 | 6.71 |  |
| Nc1nc(NCCCc2ccccc2)nc2sc(-c3ccco3)nc12 |  |  |  | 49 | 1140 | 1770 | 58 |  |  |  |  |  |  |  |
| COc1ccc(CCNc2nc(N)c3nc(-c4ccco4)sc3n2)cc1 | 93 | 105 | 103 | 61 | 2650 | 553 | 32 | 42 | 31 |  |  |  |  |  |
| Nc1nc(NCCc2ccc(O)cc2)nc2nc(-c3ccco3)nn12 [ZM-241385] | 103 | 101 | 109 |  |  |  |  |  |  | Dose-dependent effect |  | > 10 |  |  |
| Nc1nc(NCCc2ccccc2)nc2sc(-c3ccco3)nc12 | 105 | 94 | 102 | 24 | 217 | 389 | 30 | 35 | 16 |  |  |  |  |  |
| COc1ccccc1CNc1nc(N)c2nc(-c3ccco3)sc2n1 | 106 | 91 | 94 |  |  |  |  |  |  | Dose-dependent effect |  |  | 5.23 | 0.01 |
| COc1ccc(CNc2nc(N)c3nc(-c4ccco4)sc3n2)cc1 | 100 | 104 | 97 |  |  |  |  |  |  |  |  |  |  |  |
| CN1CC[C@]23c4c5ccc(O)c4O[C@H]2[C@@H](O)C=C[C@H]3[C@H]1C5 [MORPHINE] |  |  |  |  |  |  |  |  |  | Dose-dependent effect |  | 1.14 |  |  |
| Nc1nc(NCCc2cccc(O)c2)nc2sc(-c3ccco3)nc12 |  |  |  | 0.23 | 76 | 25 | 16 |  |  |  |  |  |  |  |
| Nc1nc(Nc2ccccc2)nc2sc(-c3ccco3)nc12 |  |  |  | 645 | 321 | 632 | 782 |  |  |  |  |  |  |  |
